# Test results from ChEMBL document CHEMBL1153417, “5,7,8-Trimethyl-benzopyran and 5,7,8-trimethyl-1,4-benzoxazine aminoamide derivatives as novel antiarrhythmics against ischemia-reperfusion injury” (J Med Chem, 2009).
# Active and inactive are the calls of the source. No cut-off for these calls is given here.
# System: Heart
# Assay: Antioxidant activity in ischemia-reperfusion injury exposed Wistar rat heart assessed as malondialdehyde level per gram of wet tissue at 1 uM by thiobarbituric acid test
# Assay type: functional
# Settings: not given
# Method in brief: (§1)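 Rat hearts were taken under pentobarbital (30-40 mg per animal) after iv heparin. They were perfused by Langendorff at 90 cm H2O with oxygenated KHB buffer (pH 7.2, 11 mmol l-1 glucose) at 37 °C. After 20 min equilibration came 15 min ischemia (glucose-free KHB with 10 mM Tris-HCl, N2-equilibrated), then 60 min reperfusion. Compound was present for the last 5 min of ischemia and through reperfusion; n = 3-5.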
row,SMILES,Activity [ng/g]
1,CCN(CC)CC(=O)N1CCOc2c(C)c(C)c(Cl)c(C)c21,163
2,CCN(CC)CC(=O)NC1CC(c2ccccc2)Oc2c(C)c(C)c(O)c(C)c21 (configuration not stated),129
3,CCN(CC)CC(=O)N1C[C@H](c2ccccc2)Oc2c(C)c(C)c(Cl)c(C)c21,106
4,CCN(CC)CC(=O)N1CC(c2ccccc2)Oc2c(C)c(C)c(Cl)c(C)c21 (configuration not stated),118

# System: Heart
# Assay: Antiarrhythmic activity in ischemia-reperfusion injury exposed Wistar rat heart assessed as arrhythmia score at 1 uM
# Assay type: functional
# Settings: not given
# Method in brief: as §1
row,SMILES,Activity
1,CCN(CC)CC(=O)N1CCOc2c(C)c(C)c(Cl)c(C)c21,1
2,CCN(CC)CC(=O)NC1CC(c2ccccc2)Oc2c(C)c(C)c(O)c(C)c21 (configuration not stated),3.6
3,CCN(CC)CC(=O)N1C[C@H](c2ccccc2)Oc2c(C)c(C)c(Cl)c(C)c21,4.3
4,CCN(CC)CC(=O)N1CC(c2ccccc2)Oc2c(C)c(C)c(Cl)c(C)c21 (configuration not stated),1

# System: Heart
# Assay: Antiarrhythmic activity in ischemia-reperfusion injury exposed Wistar rat heart assessed as premature ventricular beats at 30 uM relative to untreated control
# Assay type: functional
# Settings: not given
# Method in brief: as §1
row,SMILES,Activity [%]
1,CCN(CC)CC(=O)NC1CC(C)(C)Oc2c(C)c(C)c(O)c(C)c21 (configuration not stated),9
2,CCCCCCC1(C)CC(NC(=O)CN(CC)CC)c2c(C)c(O)c(C)c(C)c2O1 (configuration not stated),10

# System: Heart
# Assay: Antiarrhythmic activity in ischemia-reperfusion injury exposed Wistar rat heart assessed as premature ventricular beats at 1 uM relative to untreated control
# Assay type: functional
# Settings: not given
# Method in brief: as §1
row,SMILES,Activity [%]
1,CCN(CC)CC(=O)N1CCOc2c(C)c(C)c(Cl)c(C)c21,3.9
2,CCN(CC)CC(=O)NC1CC(c2ccccc2)Oc2c(C)c(C)c(O)c(C)c21 (configuration not stated),4.3
3,CCN(CC)CC(=O)N1C[C@H](c2ccccc2)Oc2c(C)c(C)c(Cl)c(C)c21,1.5
4,CCN(CC)CC(=O)N1CC(c2ccccc2)Oc2c(C)c(C)c(Cl)c(C)c21 (configuration not stated),1

# System: Heart
# Assay: Antiarrhythmic activity in ischemia-reperfusion injury exposed Wistar rat heart assessed as premature ventricular beats at 100 uM relative to untreated control
# Assay type: functional
# Settings: not given
# Method in brief: as §1
row,SMILES,Activity [%]
1,CCN(CC)CC(=O)NC1CC(C)(C)Oc2c(C)c(C)c(O)c(C)c21 (configuration not stated),8
2,CCCCCCC1(C)CC(NC(=O)CN(CC)CC)c2c(C)c(O)c(C)c(C)c2O1 (configuration not stated),9

# System: Heart
# Assay: Antioxidant activity in ischemia-reperfusion injury exposed Wistar rat heart assessed as reduction of malondialdehyde level at 2 uM by thiobarbituric acid test relative to control
# Assay type: functional
# Set-up: scale not given: the % may be the effect or the level left
# Settings: not given
# Method in brief: as §1
row,SMILES,Activity [%]
1,CCN(CC)CC(=O)N1CCOc2c(C)c(C)c(Cl)c(C)c21,29
2,CCN(CC)CC(=O)NC1CC(c2ccccc2)Oc2c(C)c(C)c(O)c(C)c21 (configuration not stated),45

# System: Heart
# Assay: Antioxidant activity in ischemia-reperfusion injury exposed Wistar rat heart assessed as reduction of malondialdehyde level at 1 uM by thiobarbituric acid test relative to control
# Assay type: functional
# Set-up: scale not given: the % may be the effect or the level left
# Settings: not given
# Method in brief: as §1
row,SMILES,Activity [%]
1,CCN(CC)CC(=O)N1C[C@H](c2ccccc2)Oc2c(C)c(C)c(Cl)c(C)c21,50

# System: Heart
# Assay: Toxicity in ischemia-reperfusion injury exposed Wistar rat heart assessed as induction of ventricular tachycardia at 1 uM
# Assay type: tissue-based
# Settings: not given
# Method in brief: as §1
row,SMILES,Activity
1,CCN(CC)CC(=O)N1C[C@H](c2ccccc2)Oc2c(C)c(C)c(Cl)c(C)c21,Toxic

# System: Heart
# Assay: Toxicity in ischemia-reperfusion injury exposed Wistar rat heart assessed as induction of ventricular fibrillation at 1 uM
# Assay type: tissue-based
# Settings: not given
# Method in brief: as §1
row,SMILES,Activity
1,CCN(CC)CC(=O)N1C[C@H](c2ccccc2)Oc2c(C)c(C)c(Cl)c(C)c21,Toxic

# Organism: Oryctolagus cuniculus
# Assay: Electrophysiological effect in New Zealand rabbit right ventricular papillary muscle assessed as resting membrane potential at 5 uM at 1 Hz stimulation frequency
# Assay type: functional, tissue-based
# Settings: Muscle tissue
# Method in brief: (§2)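 Right ventricular papillary muscle tips were superfused at 37 °C with bicarbonate solution (pH 7.35-7.40, 95% O2/5% CO2). They were paced at 1 Hz (1000 ms cycle length) with 1 ms constant-current pulses through a bipolar platinum electrode. Transmembrane potentials were recorded by conventional microelectrodes, and RP, CT, APA, Vmax, APD50 and APD90 were measured automatically.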
row,SMILES,Activity [mV]
1,CCOC(=O)C1(C)CN(C(=O)CN(CC)CC)c2c(C)c(Cl)c(C)c(C)c2O1 (configuration not stated),-81.5

# System: not listed separately
# Assay: Electrophysiological effect in New Zealand rabbit right ventricular papillary muscle assessed as action potential amplitude at 5 uM at 1 Hz stimulation frequency
# Assay type: functional, Oryctolagus cuniculus, Muscle tissue
# Settings: not given
# Method in brief: as §2
row,SMILES,Activity [mV]
1,CCOC(=O)C1(C)CN(C(=O)CN(CC)CC)c2c(C)c(Cl)c(C)c(C)c2O1 (configuration not stated),105.1

# System: not listed separately
# Assay: Electrophysiological effect in New Zealand rabbit right ventricular papillary muscle assessed as action potential duration measured at 50% repolarization at 5 uM at 1 Hz stimulation frequency
# Assay type: functional, Oryctolagus cuniculus, Muscle tissue
# Settings: not given
# Method in brief: as §2
row,SMILES,Activity [ms]
1,CCOC(=O)C1(C)CN(C(=O)CN(CC)CC)c2c(C)c(Cl)c(C)c(C)c2O1 (configuration not stated),107.7

# System: not listed separately
# Assay: Electrophysiological effect in New Zealand rabbit right ventricular papillary muscle assessed as action potential duration measured at 90% repolarization at 5 uM at 1 Hz stimulation frequency
# Assay type: functional, Oryctolagus cuniculus, Muscle tissue
# Settings: not given
# Method in brief: as §2
row,SMILES,Activity [ms]
1,CCOC(=O)C1(C)CN(C(=O)CN(CC)CC)c2c(C)c(Cl)c(C)c(C)c2O1 (configuration not stated),159.5

# System: not listed separately
# Assay: Electrophysiological effect in New Zealand rabbit right ventricular papillary muscle assessed as maximal rate of depolarization at 5 uM at 1 Hz stimulation frequency
# Assay type: functional, Oryctolagus cuniculus, Muscle tissue
# Settings: not given
# Method in brief: as §2
row,SMILES,Activity [V/s]
1,CCOC(=O)C1(C)CN(C(=O)CN(CC)CC)c2c(C)c(Cl)c(C)c(C)c2O1 (configuration not stated),184.7

# Organism: Oryctolagus cuniculus
# Assay: Electrophysiological effect in New Zealand rabbit right ventricular papillary muscle assessed as resting membrane potential at 20 um at 1 Hz stimulation frequency
# Assay type: functional, tissue-based
# Settings: Muscle tissue
# Method in brief: as §2
row,SMILES,Activity [mV]
1,Cc1cccc(C)c1OCC(C)N (configuration not stated) [MEXILETINE],-85.7
2,CC(C)NCC(O)c1ccc(NS(C)(=O)=O)cc1 (configuration not stated) [SOTALOL],-85.9

# System: not listed separately
# Assay: Electrophysiological effect in New Zealand rabbit right ventricular papillary muscle assessed as action potential amplitude at 20 uM at 1 Hz stimulation frequency
# Assay type: functional, Oryctolagus cuniculus, Muscle tissue
# Settings: not given
# Method in brief: as §2
row,SMILES,Activity [mV]
1,Cc1cccc(C)c1OCC(C)N (configuration not stated) [MEXILETINE],105.9
2,CC(C)NCC(O)c1ccc(NS(C)(=O)=O)cc1 (configuration not stated) [SOTALOL],109.5

# System: not listed separately
# Assay: Electrophysiological effect in New Zealand rabbit right ventricular papillary muscle assessed as action potential duration measured at 50% repolarization at 20 uM at 1 Hz stimulation frequency
# Assay type: functional, Oryctolagus cuniculus, Muscle tissue
# Settings: not given
# Method in brief: as §2
row,SMILES,Activity [ms]
1,Cc1cccc(C)c1OCC(C)N (configuration not stated) [MEXILETINE],141
2,CC(C)NCC(O)c1ccc(NS(C)(=O)=O)cc1 (configuration not stated) [SOTALOL],219.9

# System: not listed separately
# Assay: Electrophysiological effect in New Zealand rabbit right ventricular papillary muscle assessed as action potential duration measured at 90% repolarization at 20 uM at 1 Hz stimulation frequency
# Assay type: functional, Oryctolagus cuniculus, Muscle tissue
# Settings: not given
# Method in brief: as §2
row,SMILES,Activity [ms]
1,Cc1cccc(C)c1OCC(C)N (configuration not stated) [MEXILETINE],180.9
2,CC(C)NCC(O)c1ccc(NS(C)(=O)=O)cc1 (configuration not stated) [SOTALOL],275

# Organism: Oryctolagus cuniculus
# Assay: Electrophysiological effect in New Zealand rabbit right ventricular papillary muscle assessed as increase in conduction time at 5 uM at 1 Hz stimulation frequency
# Assay type: functional, tissue-based
# Settings: Muscle tissue
# Method in brief: as §2
row,SMILES,Activity
1,CCOC(=O)C1(C)CN(C(=O)CN(CC)CC)c2c(C)c(Cl)c(C)c(C)c2O1 (configuration not stated),Active

# System: not listed separately
# Assay: Electrophysiological effect in New Zealand rabbit right ventricular papillary muscle assessed as maximal rate of depolarization at 20 uM at 1 Hz stimulation frequency
# Assay type: functional, Oryctolagus cuniculus, Muscle tissue
# Settings: not given
# Method in brief: as §2
row,SMILES,Activity [V/s]
1,Cc1cccc(C)c1OCC(C)N (configuration not stated) [MEXILETINE],190.3
2,CC(C)NCC(O)c1ccc(NS(C)(=O)=O)cc1 (configuration not stated) [SOTALOL],202.4
